Publication PMC4887451 (Natural product communications, 2015)
Values after ≈ are worked out from the molar mass of the structure shown. Each block holds one compound with its values, some of them ahead of it.

What was measured:
Assay type in all cases: cell-based
[1] = system: Trypanosoma brucei brucei; experiment: antitrypanosomal Alamar Blue assay on Trypanosoma brucei trypomastigotes
Procedure, shortened: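 Trypomastigote cultures of T. brucei brucei exposed to test compound, with viability read by Alamar Blue. DFMO served as positive control.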

[2] = system: Candida glabrata ATCC 90030; experiment: antifungal screening; details: Nakaseomyces glabratus, ATCC90030, read-out: IC50 against Candida glabrata
Procedure, shortened: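 Tested alongside C. albicans ATCC 90028, C. krusei ATCC 6258, Cryptococcus neoformans ATCC 90113 and Aspergillus fumigatus ATCC 204305, following a previously described procedure. IC50 derived by curve fitting. Amphotericin B was the positive control.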

[3] = system: chloroquine-resistant (W2) Plasmodium falciparum; experiment: antiplasmodial screening by plasmodial LDH activity, W2 strain; details: for selectivity index (SI), ratio of VERO IC50 to W2 IC50: VERO mammalian cell line
[4] = system: chloroquine-sensitive (D6) Plasmodium falciparum; experiment: antiplasmodial screening by plasmodial LDH activity, D6 strain; details: for selectivity index (SI), ratio of VERO IC50 to D6 IC50: VERO mammalian cell line

SMILES: C=C[C@]1(C)CC[C@H](C(C)(C)O[C@@H]2O[C@H](CO[C@@H]3OC[C@@H](O)[C@H](O)[C@H]3O)[C@@H](O)[C@H](O)[C@H]2O)O1 (relative stereo) [Compound 9, (3S, 6R) cis-linalool 3,6 oxide, O-β-D-xylopyranosyl-(1″→6′)-β-D-glucopyranoside]
IC50, trypanocidal activity against Trypanosoma brucei brucei [1]: 8.18 µg/mL (≈ 17.6 µM)
IC90, trypanocidal activity against Trypanosoma brucei brucei [1]: > 10 µg/mL

IC50 [2]: 0.34 µg/mL (≈ 0.368 µM)
SMILES: C[C@@H]1[C@H](O)[C@@H](C)/C=C/C=C/C=C/C=C/C=C/C=C/C=C/[C@H](O[C@@H]2O[C@H](C)[C@@H](O)[C@H](N)[C@@H]2O)C[C@@H]2O[C@](O)(C[C@@H](O)C[C@@H](O)[C@H](O)CC[C@@H](O)C[C@@H](O)CC(=O)O[C@H]1C)C[C@H](O)[C@H]2C(=O)O [AMB, amphotericin B, reference compound]

SMILES: C[C@@H]1O[C@@H](Oc2cc(O)c3c(=O)c(O)c(-c4ccc(O)c(O)c4)oc3c2)[C@H](O)[C@H](O)[C@H]1O [Compound 15, quercetin-7-O-α-L-rhamnopyranoside]
IC50, trypanocidal activity against Trypanosoma brucei brucei [1]: 9.02 µg/mL (≈ 20.1 µM)
IC90, trypanocidal activity against Trypanosoma brucei brucei [1]: > 10 µg/mL

SMILES: O=c1c(O)c(-c2ccc(O)c(O)c2)oc2cc(O)cc(O)c12 [Compound 16, quercetin]
IC50 [2]: 8.66 µg/mL (≈ 28.7 µM)

IC50 against chloroquine-resistant (W2) Plasmodium falciparum ([3]; plasmodial LDH activity): 4.53 µg/mL (≈ 8.54 µM)
IC50 against chloroquine-sensitive (D6) Plasmodium falciparum ([4]; plasmodial LDH activity): 3.29 µg/mL (≈ 6.2 µM)
SMILES: COC(=O)C1(O)CC(O)C(OC(=O)/C=C/c2ccc(O)c(O)c2)C(OC(=O)/C=C/c2ccc(O)c(O)c2)C1 (centres unmarked) [Compound 20, 4,5-dicaffeoyl quinic acid methyl ester]
selectivity index (SI), ratio of VERO IC50 to W2 IC50 [3]: > 1
selectivity index (SI), ratio of VERO IC50 to D6 IC50 [4]: > 1.4

SMILES: NCCCC(N)(C(=O)O)C(F)F (centres unmarked) [DFMO, difluoromethylornithine, reference compound]
IC50, trypanocidal activity against Trypanosoma brucei brucei [1]: 2.30 µg/mL (≈ 12.6 µM)
IC90, trypanocidal activity against Trypanosoma brucei brucei [1]: 5.20 µg/mL (≈ 28.5 µM)

SMILES: CCN(CC)CCCC(C)Nc1ccnc2cc(Cl)ccc12 (centres unmarked) [chloroquine, reference compound]
selectivity index (SI), ratio of VERO IC50 to W2 IC50 [3]: > 2.1
selectivity index (SI), ratio of VERO IC50 to D6 IC50 [4]: > 9
